Converted amounts (≈) assume the structure as drawn.
What follows are compounds tested on Mycobacterium tuberculosis (assay: Antitubercular activity against Mycobacterium tuberculosis H37Rv after 2 weeks by agar plate assay). Details: 336 h.
Format: functional
How it was run: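 Inoculum from colonies suspended in 7H9 broth, adjusted to McFarland no. 1, then diluted; 33 μL spotted per quadrant. Incubated 35 °C, 10% CO2. MIC = lowest concentration giving complete growth inhibition, read by eye.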
`Cc1cc(=O)c2c(O)c3c(cc2o1)OCO3` [PISONIN E] showed an MIC of at least 190 µg/mL. Compound `Cc1cc(=O)c2c(O)cc(O)cc2o1` [NOREUGENIN] has an MIC of 110 µg/mL (≈ 572 µM). Work on `COc1c(O)cc2oc(C)cc(=O)c2c1O` [PISONIN B] yielded an MIC of 25 µg/mL (≈ 113 µM). In the case of `CC[C@@H](CO)NCCN[C@@H](CC)CO` [ETHAMBUTOL], the MIC is reported as 6.25 µg/mL (≈ 30.6 µM). In the case of `COc1cc2occc(=O)c2c(O)c1OC` [PISONIN A], the MIC is reported as at least 100 µg/mL. `COc1c(O)cc2c(c1O)C(=O)C[C@@H](c1ccccc1)O2` [DIHYDROOROXYLIN A] gave an MIC of 50 µg/mL (≈ 175 µM). `O=c1ccoc2cc3c(c(O)c12)OCO3` [PISONIN D] was tested, and the MIC was at least 236 µg/mL. Compound `COc1cc(/C=C/C(=O)NC[C@H](O)c2ccc(O)cc2)ccc1O` has an MIC of 50 µg/mL (≈ 152 µM). `Cc1c(O)c(C)c2occc(=O)c2c1O` [LEPTORUMOL] showed an MIC of 82.9 µg/mL (≈ 402 µM). Work on `COc1c(O)c(C)c2occ(-c3ccccc3O)c(=O)c2c1O` [PISONIANONE] yielded an MIC of at least 175 µg/mL. For `Cc1c(O)c(C)c2c(c1O)C(=O)C[C@@H](c1ccccc1O)O2`, the MIC was 20 µg/mL (≈ 66.6 µM). `COc1cc(O)c2c(=O)cc(C)oc2c1` [EUGENIN] gave an MIC of 103 µg/mL (≈ 500 µM). `Cc1c(O)cc(O)c2c1O[C@H](c1ccccc1O)CC2=O` [PISONIVANONE] showed an MIC of 12.5 µg/mL (≈ 43.7 µM). In the case of `COc1c(O)cc2occc(=O)c2c1O` [PISONIN C], the MIC is reported as 80 µg/mL (≈ 384 µM).

From ChEMBL document CHEMBL1799915, “Antitubercular chromones and flavonoids from Pisonia aculeata” (2011)
